Hits are enriched below; roughly 3.2% of the tested compounds scored in any of these assays.
zfTRPN1 agonist: agonists of zebrafish TRPN1 channel | HEK293 zebrafish TRPN1-YFP, Fluo-8 calcium fluorescence; 100% = response to 87 µM carbachol | AID 1424 | activation, % at 3 µM | 220,000 tested, 0.18% active;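 active = activation above its plate's cutoff, the mean activation of test wells on that plate plus 3 SD, cut at about 19% in these data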;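 note: 0% = DMSO alone and 100% = 87 µM carbachol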
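Material: zebrafish TRPN1-YFP in HEK293 cells. Doses: one dose of 3 µM, 0.3% DMSO. Incubation: dye 1 h 37 °C plus 30 min RT. Measured by: intracellular calcium fluorescence with Fluo-8.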
CHO parental Ca: counter-screen: ATP calcium response change in parental CHO cells | parental CHO-K1, ATP-induced calcium, Fluo-8 fluorescence | 330,000 tested, 0.63% active | inhibition, % at 5.6 µM;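 active = inhibition above that plate's mean sample inhibition plus 3 SD, cut at about 26% in these data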;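 note: 0% = ATP-challenged DMSO wells and 100% = DMSO wells without ATP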
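Assay system: parental CHO cells; Read-out basis: percent inhibition of ATP-evoked calcium rise, normalized to controls; Benchmarks: ATP and no-ATP DMSO wells; Compound dosing: single nominal dose of 5.6 µM per compound; Signal: Fluo-8 calcium dye fluorescence; Also added: ATP as calcium-mobilizing challenge; Repeats: singlicate.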
OX1R antag-1: blocks the human orexin 1 receptor. O43613. OX1R-expressing cells, FRET antagonist read-out. inhibition, % at 6.6 µM. 330,000 tested, 1.8% active. AID 485270; in the data active = inhibition mostly above about 38%, no sharp cut-off; inactive = mostly below about 40%;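 note: 0% = agonist challenge alone and 100% = reference antagonist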
TRPML3 agonist: activates the human TRPML3 channel. HEK293 TRPML3-YFP, Fluo-8 calcium fluorescence; 100% = the carbachol control signal. Q8TDD5. activation, % at 3 µM. 220,000 tested, 0.29% active. AID 1448;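 active = activation above its plate's cutoff, the mean activation of the plate's test wells plus 3 SD, cut at about 12% in these data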;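 note: 0% = DMSO only wells and 100% = carbachol wells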
Target sequence (Q8TDD5 whole entry, looked up): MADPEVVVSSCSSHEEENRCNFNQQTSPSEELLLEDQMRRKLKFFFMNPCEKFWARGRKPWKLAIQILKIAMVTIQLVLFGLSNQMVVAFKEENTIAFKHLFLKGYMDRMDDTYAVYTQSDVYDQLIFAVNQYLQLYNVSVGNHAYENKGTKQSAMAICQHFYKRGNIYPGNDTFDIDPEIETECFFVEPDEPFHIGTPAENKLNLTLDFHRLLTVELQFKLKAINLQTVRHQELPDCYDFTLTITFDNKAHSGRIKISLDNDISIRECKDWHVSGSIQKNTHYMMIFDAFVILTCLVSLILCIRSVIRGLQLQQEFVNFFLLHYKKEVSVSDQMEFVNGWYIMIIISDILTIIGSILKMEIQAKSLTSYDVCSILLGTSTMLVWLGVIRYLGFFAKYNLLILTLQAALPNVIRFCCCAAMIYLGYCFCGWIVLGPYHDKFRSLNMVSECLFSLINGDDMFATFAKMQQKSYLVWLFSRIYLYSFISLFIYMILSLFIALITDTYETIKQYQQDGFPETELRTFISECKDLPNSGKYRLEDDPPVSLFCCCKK
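Test system: TRPML3-YFP stable HEK293 cells. Doses: single point at 3 µM. Incubation: dye loading 1 h 37 °C then 30 min ambient, 125 s read. Signal: Fluo-8 calcium dye fluorescence, ex 470-495, em 515-575 nm. Measure: percent activation from peak-to-basal fluorescence ratio, scaled between DMSO and carbachol.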
GPR7 antag: human neuropeptides B/W receptor 1 antagonism | inhibition, % at 4.4 µM | 290,000 tested, 1.1% active | GPR7-expressing cells, fluorescence antagonist assay | P48145; in the data active = inhibition above about 16%, passing the limit was not always enough;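 note: cells stimulated with the agonist NPW; 0% = agonist with vehicle and 100% = vehicle without agonist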
OX1R antag-2: human HCRTR1 antagonism; 330,000 tested, 0.43% active; CHO/OX1R cells, Fluo-8 calcium fluorescence, orexin A; AID 434989; inhibition, % at 5 µM; O43613;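 active = inhibition above its plate's threshold, mean inhibition of all tested compounds on the plate plus 3 SD, cut at about 37% in these data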;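 note: 0% = orexin A challenge wells and 100% = SB-334867-A antagonist wells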
GPR7 antag cf: human GPR7 antagonism, confirmation assay | 2,400 tested, 52% active | GPR7-expressing cells, calcium fluorescence antagonist mode | AID 1952 | shares compounds with GPR7 antag | inhibition, % at 4.4 µM; in the data active = inhibition above about 24%;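 note: stimulated with the GPR7 agonist NPW; 0% = agonist plus vehicle and 100% = vehicle alone without agonist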
MCHR1 antag: antagonizes human MCHR1, a GPR7 antagonist counter-screen. shares compounds with GPR7 antag. MCHR1-expressing cells, fluorescence antagonist assay. inhibition, % at 4.4 µM. 2,400 tested, 62% active. AID 2148; in the data active = inhibition above about 22%;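 note: 0% = vehicle with agonist and 100% = vehicle without agonist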
* hit, by the source's call; / = no result shown.

SMILES | zfTRPN1 agonist | CHO parental Ca | OX1R antag-1 | TRPML3 agonist | GPR7 antag | OX1R antag-2 | GPR7 antag cf | MCHR1 antag
CCOC(=O)c1c(NC(=O)CN2C(=O)NC(C)(c3ccc(OC(F)F)cc3)C2=O)sc(C)c1C (stereo unspecified) | 8.8 | 29.8 | -4.8 | 3.0 | 71.2* | 26.2 | 68.1* | 85.9*
CC1=NN(C(N)=S)C(=O)C1N=Nc1ccccc1O (stereo unspecified) | / | 2.7 | -5.2 | / | 10.3 | -2.3 | / | /
CCCCC(O)(CCCC)C(=O)NN(C(=O)OCC)c1ccccc1 | -1.9 | -12.2 | 16.0 | -0.1 | 31.7* | -10.5 | 34.9* | 27.0*
Cn1cccc1/C=C1\SC(=S)N(Nc2ccccc2)C1=O | -0.1 | -18.1 | 11.4 | -0.6 | 22.3* | -21.9 | 16.8 | 23.2*
NS(=O)(=O)c1ccc(NC(=O)Nc2ccc3c(c2)OCO3)cc1 | / | / | / | / | -10.6 | / | / | /
Cn1ccc(C(=O)N/N=C/c2ccncc2)n1 | / | / | / | / | -4.5 | / | / | /
CC(C)Oc1ccc(C(CC(=O)O)Cc2ccccc2)cc1 (stereo unspecified) | / | -3.1 | 5.2 | / | -6.9 | -5.5 | / | /
CC(C(=O)Nc1c2c(cc3c1CCC3)CCC2)N1CCCC1 (stereo unspecified) | -1.2 | -1.9 | 10.6 | 0.4 | 32.1* | -14.0 | 20.7 | 28.2*
CN(C)CCCNc1cc(C(C)(C)C)nc2c(-c3ccccc3)cnn12 | 4.3 | 27.4 | 4.3 | 1.7 | 67.1* | 8.4 | 66.2* | 67.2*
CCc1ccc(-c2cc(C)no2)cc1S(=O)(=O)NCc1ccccc1OC | / | 7.2 | 35.6 | / | 31.2* | 14.6 | 7.2 | 31.4*
CC(=O)c1ccc(NC(=O)c2ccc3snnc3c2)cc1 | / | -0.5 | 6.5 | / | -7.6 | -0.7 | / | /
CC(C(=O)Nc1ccc2c(c1)OCCO2)c1ccc([N+](=O)[O-])cc1 (stereo unspecified) | 19.9* | 30.7* | 2.8 | 13.5* | 47.2* | 24.8 | 69.6* | 51.4*
O=C(N/N=C/c1ccc(Cl)cc1)C1CC12CCC2 (stereo unspecified) | -1.0 | 0.6 | 19.9 | -0.8 | -0.3 | -13.4 | / | /
Cn1nc([N+](=O)[O-])c(C(C#N)c2ccccn2)c(Cl)c1=O (stereo unspecified) | 1.1 | 5.2 | 12.7 | 1.6 | -13.7 | -2.7 | / | /
O=[N+]([O-])c1ccccc1N/N=C\c1ccccc1Cl | 0.5 | -5.4 | 13.9 | 0.1 | -6.0 | -9.1 | / | /
CC1(c2ccc(OC(F)F)cc2)NC(=O)N(CC(=O)Nc2ccc(Cl)cc2F)C1=O (stereo unspecified) | / | 22.4 | 10.8 | / | 55.4* | 18.3 | 66.9* | 63.7*
OC(CNCc1ccc(F)cc1)(c1ccc(F)cc1)c1ccc(F)cc1 | 0.3 | -12.7 | 23.5 | 2.6 | 33.9* | -12.9 | 28.8* | 29.8*
Cc1ccc(-c2nc3cccnc3s2)cc1NS(=O)(=O)c1ccc2c(c1)OCCO2 | 0.7 | -14.9 | 18.9 | -0.2 | 5.1 | -24.8 | / | /
COc1ccc(-c2cnc(SCC(=O)Nc3ccc4c(c3)OCO4)n2Cc2ccco2)cc1 | -1.2 | / | / | -0.6 | 22.4* | / | 41.8* | 67.7*
CC1(c2ccc(OC(F)F)cc2)NC(=O)N(CC(=O)Nc2ccc(OC(F)F)cc2)C1=O (stereo unspecified) | / | 35.8* | -5.0 | / | 86.4* | 52.5* | 88.3* | 86.5*
COc1ccccc1N/C=C(\C#N)c1nc2ccccc2[nH]1 | -1.7 | -10.3 | 19.6 | -0.3 | -9.2 | -14.4 | / | /
CCOc1ccc(NC(=O)CN2C(=O)NC(C)(c3ccc(OC(F)F)cc3)C2=O)cc1 (stereo unspecified) | / | 20.9 | -8.9 | / | 75.2* | 32.5 | 80.5* | 74.4*
CC(CN1CCOCC1)OC(=O)c1ccccc1Cl (stereo unspecified) | / | 0.3 | 7.5 | / | -0.2 | 10.1 | / | /
CS(=O)(=O)N1CCc2cc(-c3csc(NC(=O)Cc4cccs4)n3)ccc21 | 9.0 | 0.7 | 17.3 | 4.6 | 38.6* | 0.5 | 69.4* | 82.6*
CCCC(=O)Nc1nc2c(C)c(Cl)ccc2s1 | 4.8 | 8.6 | 26.6 | 1.9 | -11.0 | -2.2 | / | /
SMILES | zfTRPN1 agonist | CHO parental Ca | OX1R antag-1 | TRPML3 agonist | GPR7 antag | OX1R antag-2 | GPR7 antag cf | MCHR1 antag
CCCCN(C)CC(O)Cn1cc(/C=C/C(=O)c2ccc(OCC)cc2)c2ccccc21 (stereo unspecified) | / | 12.8 | 0.1 | / | 32.3* | -24.0 | 35.8* | 55.1*
CCOC(=O)C1CCC(CN(Cc2ccccc2)S(=O)(=O)c2ccc([N+](=O)[O-])cc2)CC1 (stereo unspecified) | -0.2 | -11.8 | 12.2 | 1.2 | -1.0 | -5.2 | / | /
O=C(CCl)Nc1cc(S(=O)(=O)N2CCCCCC2)ccc1Cl | 2.4 | -5.5 | 4.8 | 0.8 | -6.3 | -15.7 | / | /
COC(=O)Cc1ccc(NC(=S)N2CCN(C)CC2)cc1 | -1.3 | -11.8 | 12.8 | 0.1 | 33.9* | -0.1 | -6.1 | 13.0
c1ccc2c(c1)ccc1ccccc12 | / | -14.0 | 6.9 | / | / | -1.4 | / | /
CCCCc1cc(O)c(CCCC)c(O)c1 | 51.8* | 80.2* | 7.6 | 36.5* | 92.9* | 102.2* | 92.5* | 95.5*
COc1ccc(OC)c(CNC(=O)C2CCC(=O)N(CCCN3CCCC3=O)C2)c1 (stereo unspecified) | / | / | / | / | -6.5 | / | / | /
COc1ccc(CC(=O)NCC(C)(C)N2CCOCC2)cc1 | / | -18.9 | 32.9 | / | -2.0 | -31.0 | / | /
CCOc1ccc(-n2c(-c3ccc(Br)cc3)c[n+]3c2CCCCC3)cc1 | -0.9 | -3.1 | 7.6 | 0.4 | 28.8* | -8.8 | 39.2* | 35.7*
CCOc1ccc(N=C2NC(=O)S/C2=C\c2ccc(N(C)C)cc2)cc1 | 2.7 | 4.8 | 7.7 | 0.9 | 3.2 | 7.9 | / | /
CCOC(=O)N1CCC(n2c(SCC(=O)NCCc3ccc(S(N)(=O)=O)cc3)nc3ccccc3c2=O)CC1 | 0.9 | 7.7 | 59.1 | 0.2 | 43.1* | 0.5 | 19.2 | 20.0
O=C(N/N=C/c1ccnc2ccccc12)c1ccccc1O | / | / | / | / | 6.0 | / | / | /
CCOc1cc(CNCCc2ccc(S(N)(=O)=O)cc2)ccc1OCc1ccccc1 | 1.1 | 12.8 | 4.1 | 1.6 | 26.1 | 6.2 | / | /
CC(=O)Nc1ccc(/C=N/NC(=S)NC(C)C)cc1 | 0.3 | 6.6 | 28.9 | 0.4 | -4.9 | -6.7 | / | /
CN1C(=O)C(O)(CC(=O)/C=C/C=C/c2ccccc2)c2ccccc21 (stereo unspecified) | -0.8 | 0.3 | 4.7 | 0.1 | 23.3* | 6.1 | -16.1 | 9.5
CCC(=O)Nc1ccc(C(=O)NCc2ccccn2)cc1 | 1.4 | 8.5 | 11.5 | 0.6 | -5.0 | 1.2 | / | /
CC1=C(C(N)=O)C(c2ccc(Br)cc2)n2nc(CCCO)nc2N1 (stereo unspecified) | / | -0.2 | -5.7 | / | -4.9 | -23.1 | / | /
CCc1cccc2c(C(=O)C(NCCCOC)c3ccccc3)c[nH]c12 (stereo unspecified) | / | -1.4 | 35.7 | / | 35.1* | 4.6 | 42.6* | 29.8*
COCCCNCCCOc1ccc(Cl)cc1C(C)(C)C | -0.5 | -17.7 | 17.3 | 2.2 | 21.5* | -15.7 | 26.1* | 33.1*
CCCc1cc(C(=O)Nc2ccc(F)c(Cl)c2)no1 | / | 7.3 | 33.0 | / | 28.9* | -0.8 | 32.7* | 30.2*
